Active and inactive are the calls of the source. No cut-off for these calls is given here.
How the values were obtained:
[1] = target: T1, Proteasome Macropain subunit MB1 (Homo sapiens) (UniProt P28074); test: Inhibition of chymotrypsin-like activity of human 20S proteasome beta 5 subunit assessed as Suc-Leu-Leu-Val-Tyr-AMC substrate hydrolysis at 20 uM after 10 mins by fluorometric analysis
T1 sequence (whole entry): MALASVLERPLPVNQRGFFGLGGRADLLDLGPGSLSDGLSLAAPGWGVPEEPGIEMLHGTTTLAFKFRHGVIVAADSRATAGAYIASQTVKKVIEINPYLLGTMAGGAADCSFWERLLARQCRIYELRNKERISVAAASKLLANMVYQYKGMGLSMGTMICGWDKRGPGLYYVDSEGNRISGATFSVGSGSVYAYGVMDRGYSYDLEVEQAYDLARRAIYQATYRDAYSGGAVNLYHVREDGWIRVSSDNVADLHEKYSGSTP
In short: (§1)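 Single-concentration preliminary screen of human 20S proteasome activity. An equivalent amount of DMSO served as negative control. AMC release read by fluorescence at 30 °C (ex 380/em 460 nm). Percent inhibition was recorded, and at least 40% inhibition triggered full Ki assays.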

[2] = target: Chymotrypsinogen A (Bos taurus) (UniProt P00766); test: (§2) Inhibition of bovine pancreatic alpha-chymotrypsin activity assessed as Suc-Leu-Leu-Val-Tyr-AMC substrate hydrolysis after 10 mins
In short: (§3)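 Bovine pancreatic α-chymotrypsin in 50 mM Tris pH 8.0 with 100 mM NaCl, 5 mM EDTA and 7.5% DMSO. Suc-Leu-Leu-Val-Tyr-AMC at 75 (final) as substrate. AMC release was followed over 10 min.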

NCI60 = test: Cytotoxicity against human NCI60 cells at 10^-5 M; assay type: functional, cell-based
[3] = target: Cathepsin B (Homo sapiens) (UniProt P07858); test: Inhibition of cathepsin B (unknown origin) assessed as Cbz-Phe-Arg-AMC substrate hydrolysis
[4] = target: T2, Proteasome Macropain subunit MB1 (Homo sapiens, UniProt P28074); test: Inhibition of chymotrypsin-like activity of human 20S proteasome beta 5 subunit assessed as Suc-Leu-Leu-Val-Tyr-AMC substrate hydrolysis after 10 mins by fluorometric analysis
T2 sequence (P28074 whole entry): T1 sequence (whole entry)
In short: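 Human 20S proteasome at 0.004 mg mL-1 final, incubated at 30 °C with varied inhibitor concentrations. Buffer: 50 mM Tris pH 7.5, 10 mM NaCl, 25 mM KCl, 1 mM MgCl2, 0.03% SDS, 5% DMSO. Ki from progress-curve slopes fitted to a 4-parameter IC50 equation, Ki = IC50/(1+[S]/Km), Km measured separately. Mean of three.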

[5] = target: T3, Proteasome component C5 (Homo sapiens) (UniProt P20618); test: Inhibition of caspase-like activity of human 20S proteasome beta 1 subunit assessed as Cbz-Leu-Leu-Glu-AMC substrate hydrolysis at 20 uM after 10 mins by fluorometric analysis; in short: as §1
T3 sequence (whole entry): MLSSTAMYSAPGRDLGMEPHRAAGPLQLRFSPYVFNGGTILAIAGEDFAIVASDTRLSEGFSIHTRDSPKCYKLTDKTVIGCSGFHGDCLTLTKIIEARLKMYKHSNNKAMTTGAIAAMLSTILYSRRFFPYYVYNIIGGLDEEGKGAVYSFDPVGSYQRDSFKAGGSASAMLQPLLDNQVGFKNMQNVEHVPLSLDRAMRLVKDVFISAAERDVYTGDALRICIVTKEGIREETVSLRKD

Chymotrypsinogen A = Chymotrypsinogen A (Bos taurus, UniProt P00766); test: as §2; in short: as §3

CC(C)C[C@H](NC(=O)[C@H](C)n1ccc2ncccc2c1=O)B(O)O
inhibition [1]: 100%

CC(C)CCNC(=O)Cn1ccc2c(c1=O)CCCN2C
inhibition [2]: inactive | Activity (NCI60): inactive | inhibition [3]: inactive | inhibition [1]: 7%

O=C(Cn1ccccc1=O)Nc1ccccc1C(=O)c1ccccc1
inhibition [2]: inactive | Activity (NCI60): inactive | inhibition [3]: inactive | inhibition [1]: 21%

CC(C)CCNC(=O)Cn1ccc2c(c1=O)CCCN2
inhibition [2]: inactive | Ki [4]: 10.1 µM | Activity (NCI60): inactive | inhibition [3]: inactive | inhibition [1]: 45%

CCN(CC)c1ccn(CC(=O)NCCC(C)C)c(=O)c1
inhibition [2]: inactive | Activity (NCI60): inactive | inhibition [3]: inactive | inhibition [1]: 28%

CC(C)CCNC(=O)Cn1ccc2ncccc2c1=O
inhibition [2]: inactive | Activity (NCI60): inactive | inhibition [3]: inactive | inhibition [1]: 10%

COc1ccc(NC(=O)Cn2ccc(Nc3ccccc3)cc2=O)cc1
inhibition [2]: inactive | Ki [4]: 1.48 µM | Activity (NCI60): inactive | inhibition [3]: inactive | inhibition [5]: > 50% | inhibition [1]: 72%

CC(C)CCNC(=O)Cn1ccc(N2CCCCC2)cc1=O
inhibition [2]: inactive | Activity (NCI60): inactive | inhibition [3]: inactive | inhibition [1]: 27%

CCN(CC)c1ccn(CC(=O)N[C@@H](CC(C)C)B(O)O)c(=O)c1
inhibition [1]: 100%

CC(C)C[C@H](NC(=O)Cn1ccc2ncccc2c1=O)B(O)O
inhibition [1]: 100%

O=C(Cn1ccccc1=O)NC12CC3CC(CC(C3)C1)C2
inhibition [2]: inactive | Ki [4]: 7.55 µM | Activity (NCI60): inactive | inhibition [3]: inactive | inhibition [5]: > 50% | inhibition [1]: 86%

CC(C)CCNC(=O)[C@H](C)n1ccc2ncccc2c1=O
inhibition [2]: inactive | Activity (NCI60): inactive | inhibition [3]: inactive | inhibition [1]: 35%

O=C(Cn1ccc(Nc2ccccc2)cc1=O)NCc1ccccc1
inhibition [2]: inactive | Activity (NCI60): inactive | inhibition [3]: inactive | inhibition [1]: 16%

O=C(Cn1ccc(Nc2ccccc2)cc1=O)Nc1ccccc1C(=O)c1ccccc1
Ki (Chymotrypsinogen A): 6.65 µM | Ki [4]: 8.03 µM | Activity (NCI60): inactive | inhibition [3]: inactive | inhibition [1]: 67%

CC(C)C[C@H](NC(=O)Cn1ccc2c(c1=O)CCCN2C)B(O)O
inhibition [1]: 84%

CC(C)C[C@H](NC(=O)Cn1ccc(Nc2ccccc2)cc1=O)B(O)O
inhibition [1]: 97%

CC(C)CCNC(=O)Cn1cc(Br)c2ncccc2c1=O
inhibition [2]: inactive | Ki [4]: 0.56 µM | Activity (NCI60): inactive | inhibition [3]: inactive | inhibition [1]: 56%

CC(C)CCNC(=O)Cn1ccc(N2CCOCC2)cc1=O
inhibition [2]: inactive | Ki [4]: 7.67 µM | Activity (NCI60): inactive | inhibition [3]: inactive | inhibition [1]: 42%

CC(C)C[C@H](NC(=O)[C@H](Cc1ccccc1)NC(=O)c1cnccn1)B(O)O
inhibition [2]: inactive | Activity (NCI60): inactive | inhibition [3]: inactive | inhibition [1]: 100%

CC(C)C[C@H](NC(=O)Cn1cc(Br)c2ncccc2c1=O)B(O)O
inhibition [1]: 100%

O=C(Cn1ccc(Nc2ccccc2)cc1=O)NC12CC3CC(CC(C3)C1)C2
inhibition [2]: inactive | Activity (NCI60): inactive | inhibition [3]: inactive | inhibition [1]: 13%

O=C(Cn1ccc(Nc2ccccc2)cc1=O)Nc1ccccc1
inhibition [2]: inactive | Activity (NCI60): inactive | inhibition [3]: inactive | inhibition [1]: 9%

COc1ccc(NC(=O)Cn2ccccc2=O)cc1
inhibition [2]: inactive | Activity (NCI60): inactive | inhibition [3]: inactive | inhibition [1]: 32%

O=C(Cn1ccccc1=O)Nc1ccccc1
inhibition [2]: inactive | Activity (NCI60): inactive | inhibition [3]: inactive | inhibition [1]: 23%

CC(C)CCNC(=O)Cn1ccc(Nc2ccccc2)cc1=O
inhibition [2]: inactive | Ki [4]: 0.33 µM | Activity (NCI60): inactive | inhibition [3]: inactive | inhibition [1]: 87%

O=C(Cn1ccccc1=O)NCc1ccccc1
inhibition [2]: inactive | Activity (NCI60): inactive | inhibition [3]: inactive | inhibition [1]: 15%

From ChEMBL document CHEMBL3232790, “Identification of a new series of amides as non-covalent proteasome inhibitors” (Eur J Med Chem, 2014)
